Experiment [1] concerns the target T1, 5-hydroxytryptamine receptor 1A (Homo sapiens) (UniProt P08908).
T1 sequence (whole entry): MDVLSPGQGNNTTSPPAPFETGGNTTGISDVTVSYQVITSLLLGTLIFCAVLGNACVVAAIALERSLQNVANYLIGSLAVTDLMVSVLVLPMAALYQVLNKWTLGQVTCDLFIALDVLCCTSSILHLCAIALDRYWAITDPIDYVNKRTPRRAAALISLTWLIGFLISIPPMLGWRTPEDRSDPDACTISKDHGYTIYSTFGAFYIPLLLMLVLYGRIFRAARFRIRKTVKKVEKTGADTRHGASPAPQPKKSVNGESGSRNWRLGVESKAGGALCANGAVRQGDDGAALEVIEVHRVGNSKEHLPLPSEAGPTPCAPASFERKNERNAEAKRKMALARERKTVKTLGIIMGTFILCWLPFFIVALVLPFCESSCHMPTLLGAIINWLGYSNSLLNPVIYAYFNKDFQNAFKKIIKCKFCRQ
Conditions: HeLa.

Experiment [2] concerns the target T2, Alpha-1B adrenergic receptor (Rattus norvegicus) (UniProt P15823).
T2 sequence (whole entry): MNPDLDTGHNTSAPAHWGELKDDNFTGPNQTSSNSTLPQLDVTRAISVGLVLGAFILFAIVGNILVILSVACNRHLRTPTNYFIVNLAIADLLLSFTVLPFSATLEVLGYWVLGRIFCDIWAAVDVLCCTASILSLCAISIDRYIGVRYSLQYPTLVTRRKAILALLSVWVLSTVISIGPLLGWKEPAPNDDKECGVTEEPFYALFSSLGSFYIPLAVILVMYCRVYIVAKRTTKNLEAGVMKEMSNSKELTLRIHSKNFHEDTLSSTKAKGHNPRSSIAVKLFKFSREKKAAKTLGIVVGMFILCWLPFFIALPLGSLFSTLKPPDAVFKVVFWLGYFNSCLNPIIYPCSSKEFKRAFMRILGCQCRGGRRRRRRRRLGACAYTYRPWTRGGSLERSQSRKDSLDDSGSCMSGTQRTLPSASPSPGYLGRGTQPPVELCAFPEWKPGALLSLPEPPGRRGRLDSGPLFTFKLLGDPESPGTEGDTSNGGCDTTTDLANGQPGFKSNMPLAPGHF
In words: Antagonism of Alpha-1B adrenergic receptor subtype (-)-phenylephrine-induced contraction of rat spleen. The format is functional, tissue-based. Summed up:
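Rat spleen, isometric cumulative (–)-phenylephrine curves at 30-min intervals; first discarded, second taken as control. Antagonist was equilibrated 30 min before the next curve.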

The target in experiment [3] is T3, Adrenergic receptor alpha-2 (Rattus norvegicus, UniProt P22086+P19328+P22909).
T3 sequence (P22086 whole entry): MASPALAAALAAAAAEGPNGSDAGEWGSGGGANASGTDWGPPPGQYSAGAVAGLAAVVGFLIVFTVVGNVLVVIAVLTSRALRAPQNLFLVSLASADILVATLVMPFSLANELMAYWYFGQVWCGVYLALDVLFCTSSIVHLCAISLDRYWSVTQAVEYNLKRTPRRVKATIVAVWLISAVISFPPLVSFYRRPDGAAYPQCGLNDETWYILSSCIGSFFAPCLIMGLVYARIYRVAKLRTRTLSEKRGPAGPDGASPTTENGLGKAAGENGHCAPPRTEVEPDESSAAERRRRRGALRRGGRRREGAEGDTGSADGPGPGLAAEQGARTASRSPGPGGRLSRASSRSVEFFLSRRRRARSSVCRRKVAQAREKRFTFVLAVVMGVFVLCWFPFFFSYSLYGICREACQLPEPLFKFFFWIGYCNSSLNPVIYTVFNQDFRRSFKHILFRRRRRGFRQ
T3 sequence (P19328 whole entry): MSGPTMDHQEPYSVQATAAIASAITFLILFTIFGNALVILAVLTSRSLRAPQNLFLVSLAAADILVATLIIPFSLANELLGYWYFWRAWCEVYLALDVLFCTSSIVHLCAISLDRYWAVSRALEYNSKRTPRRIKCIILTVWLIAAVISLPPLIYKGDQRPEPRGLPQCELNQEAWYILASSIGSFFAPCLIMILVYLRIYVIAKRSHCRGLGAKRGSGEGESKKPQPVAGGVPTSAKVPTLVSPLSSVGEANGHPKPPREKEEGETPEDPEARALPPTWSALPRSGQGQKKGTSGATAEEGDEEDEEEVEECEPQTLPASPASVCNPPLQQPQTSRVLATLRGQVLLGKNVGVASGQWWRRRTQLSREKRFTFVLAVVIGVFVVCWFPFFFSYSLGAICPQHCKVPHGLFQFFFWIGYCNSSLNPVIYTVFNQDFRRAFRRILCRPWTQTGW
T3 sequence (P22909 whole entry): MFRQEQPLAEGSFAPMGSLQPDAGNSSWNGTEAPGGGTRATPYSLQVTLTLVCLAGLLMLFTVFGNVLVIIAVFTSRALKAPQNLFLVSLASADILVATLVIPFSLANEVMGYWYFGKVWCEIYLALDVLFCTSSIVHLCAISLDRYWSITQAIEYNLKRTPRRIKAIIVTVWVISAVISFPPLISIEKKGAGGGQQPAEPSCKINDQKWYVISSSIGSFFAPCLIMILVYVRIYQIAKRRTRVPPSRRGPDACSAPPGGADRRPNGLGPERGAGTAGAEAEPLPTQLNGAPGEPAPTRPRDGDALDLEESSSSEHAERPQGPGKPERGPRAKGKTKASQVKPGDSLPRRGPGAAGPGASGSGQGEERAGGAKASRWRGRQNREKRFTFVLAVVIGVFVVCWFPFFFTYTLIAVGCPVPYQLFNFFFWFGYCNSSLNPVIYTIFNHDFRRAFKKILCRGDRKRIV
In words: Displacement of [3H]rauwolscine from rat brain Alpha-2 adrenergic receptor. In a few lines: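 Rat cerebral cortex membranes (male Sprague–Dawley) were washed in Tris-HCl pH 7.4 and resuspended with 10 μM pargiline and 0.1% ascorbic acid. They were incubated 30 min at 25 °C with 0.5–1.5 nM [3H]rauwolscine. Nonspecific binding was taken with 10 μM phentolamine. Filtration and scintillation counting followed, and Ki was obtained by Cheng–Prusoff.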
(Displacement assays read how much labelled ligand stays bound in the presence of the test substance.)

The next experiment concerns the target D(2) dopamine receptor (Rattus norvegicus, UniProt P61169). Briefly: Displacement of [3H]spiperone from rat brain Dopamine receptor D2. In a few lines: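 Striata from male Sprague–Dawley rats homogenized in Tris-HCl pH 7.4. Buffer held 10 μM pargiline, 0.1% ascorbic acid, 120 mM NaCl, 5 mM KCl, 2 mM CaCl2, 1 mM MgCl2. Incubated with 0.2–0.6 nM [3H]spiperone for 15 min at 37 °C. Nonspecific binding defined with 1 μM (+)-butaclamol. Filtration, scintillation counting. Ki by Cheng–Prusoff.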

The target of experiment [4] is T1, 5-hydroxytryptamine receptor 1A (Homo sapiens). Conditions: HeLa. This is another data set of the same source.
For experiment [5], the target named is Serotonin 2 (5-HT2) receptor (Rattus norvegicus, UniProt P30994+P08909+P14842). In words: Displacement of [3H]ketanserin from rat brain 5-hydroxytryptamine 2 receptor. In a few lines:
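Rat cerebral cortex membranes (male Sprague–Dawley) in Tris-HCl pH 7.4 with 10 μM pargiline and 0.1% ascorbic acid were incubated 20 min at 37 °C with 0.7–1.3 nM [3H]ketanserin (5-HT2A). Nonspecific binding was defined by 2 μM ketanserin. Bound label was counted after filtration, and Ki was derived by Cheng–Prusoff.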

The target of experiment [6] is T4, Alpha-1B adrenergic receptor (Homo sapiens, UniProt P35368).
T4 sequence (P35368 whole entry): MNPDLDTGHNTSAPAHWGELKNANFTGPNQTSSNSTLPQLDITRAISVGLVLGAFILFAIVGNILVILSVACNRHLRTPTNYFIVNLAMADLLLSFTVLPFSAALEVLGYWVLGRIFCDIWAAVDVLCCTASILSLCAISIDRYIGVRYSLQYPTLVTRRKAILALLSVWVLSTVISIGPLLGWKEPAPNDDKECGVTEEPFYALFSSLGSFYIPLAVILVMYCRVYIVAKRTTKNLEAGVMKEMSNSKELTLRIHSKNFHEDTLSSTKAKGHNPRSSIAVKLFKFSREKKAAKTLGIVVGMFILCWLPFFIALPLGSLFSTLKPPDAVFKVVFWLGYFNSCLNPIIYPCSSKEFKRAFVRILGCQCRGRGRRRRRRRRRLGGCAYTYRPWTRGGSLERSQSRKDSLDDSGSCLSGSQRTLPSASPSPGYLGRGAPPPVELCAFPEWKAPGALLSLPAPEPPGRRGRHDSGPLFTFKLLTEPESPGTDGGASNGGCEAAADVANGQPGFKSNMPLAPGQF
Briefly: Displacement of [3H]prazosin from human cloned Alpha-1B adrenergic receptor. Summed up:
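CHO cells stably transfected with each human α1 subtype; 30 μg membrane protein in 50 mM Tris-HCl pH 7.4 with 0.1–0.4 nM [3H]prazosin, 30 min at 25 °C. Competitors 1 pM–10 μM. Nonspecific binding defined with 10 μM phentolamine. Filtration, scintillation counting. Ki by Cheng–Prusoff; 2–3 experiments in triplicate.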

The structures appear in SMILES notation.

D(2) dopamine receptor, sequence (P61169 whole entry): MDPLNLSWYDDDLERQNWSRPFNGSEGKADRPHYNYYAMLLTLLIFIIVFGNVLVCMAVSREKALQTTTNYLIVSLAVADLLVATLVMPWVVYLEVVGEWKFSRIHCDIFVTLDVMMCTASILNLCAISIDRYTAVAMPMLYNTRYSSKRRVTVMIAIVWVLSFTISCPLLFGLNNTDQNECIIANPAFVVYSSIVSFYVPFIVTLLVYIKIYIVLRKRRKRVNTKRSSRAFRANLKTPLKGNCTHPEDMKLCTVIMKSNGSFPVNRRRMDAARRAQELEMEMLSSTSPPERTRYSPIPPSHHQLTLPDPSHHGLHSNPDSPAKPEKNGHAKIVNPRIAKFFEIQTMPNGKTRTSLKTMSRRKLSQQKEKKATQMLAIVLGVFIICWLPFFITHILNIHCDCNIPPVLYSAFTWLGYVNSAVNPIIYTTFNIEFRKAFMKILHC

In experiment [1], `NCCc1c[nH]c2ccc(C(N)=O)cc12` returned a pD2 of 8.45.
`COc1ccccc1N1CCN(CCN2C(=O)CC3(CCCC3)CC2=O)CC1` [BMY-7378]: the pKb (in general, −log10 of the Kb, conventionally taken in molar units) in experiment [2] is 7.55. Besides, the “Log Ki” value is -5.93 in experiment [3] and -6.31 in experiment [5]. The Ki – broadly, a measure of affinity in units of concentration, obtained from inhibition or displacement – on D(2) dopamine receptor was 49 nM. The same molecule displayed a pD2 in experiment [4] of 9.27.
In the case of `CCCN(CCC)C1CCc2cccc(O)c2C1` (stereo unspecified) [8-OH-DPAT], the “Log Ki” value was -6.08 in experiment [3], less than -6 at D(2) dopamine receptor and less than -6 in experiment [5]. The same molecule showed a Ki in experiment [6] of more than 1000 nM.
As to `NCCc1c[nH]c2ccc(O)cc12`, the pD2 in experiment [1] came to 7.3.

Values taken from ChEMBL document CHEMBL1132183 (J Med Chem, 1999).
